Source: ChEMBL document CHEMBL4665666, “Discovery and characterization of trypanocidal cysteine protease inhibitors from the 'malaria box'” (Eur J Med Chem, 2019)
Calls of active or inactive are those of the source. No cut-off for these calls is given here.

Experiments:
[1] = biological target: Cruzipain (Trypanosoma cruzi) (UniProt P25779); assay: Inhibition of recombinant Trypanosoma cruzi cruzain at 5 uM using Z-FR-AMC as substrate and measured at 12 sec interval for 5 mins without preincubation by fluorimetric analysis relative to control
Sequence of Cruzipain (Trypanosoma cruzi) (P25779 123-467 limits assumed): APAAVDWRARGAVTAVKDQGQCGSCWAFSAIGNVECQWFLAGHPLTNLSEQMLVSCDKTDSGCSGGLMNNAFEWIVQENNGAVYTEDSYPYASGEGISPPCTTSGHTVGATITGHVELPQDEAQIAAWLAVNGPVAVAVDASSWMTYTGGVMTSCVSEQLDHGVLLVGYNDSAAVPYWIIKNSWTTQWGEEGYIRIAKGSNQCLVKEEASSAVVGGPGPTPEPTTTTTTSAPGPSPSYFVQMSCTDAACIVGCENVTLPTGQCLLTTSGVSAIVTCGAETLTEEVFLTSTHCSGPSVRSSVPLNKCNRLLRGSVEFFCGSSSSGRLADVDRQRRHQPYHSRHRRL
Procedure, shortened: (§1)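 Recombinant rhodesain or cruzain (1 nM) in 0.1 M sodium acetate pH 5.5, 0.01% Triton X-100, 1 mM β-mercaptoethanol. Compound at a single concentration, either without or after 10 min enzyme pre-incubation. Inhibition is relative to DMSO, with E-64 as positive control. Done in duplicate (primary screen) or triplicate.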

[2] = biological target: Cruzipain (Trypanosoma cruzi) (UniProt P25779); assay: Inhibition of recombinant Trypanosoma cruzi cruzain at 5 uM using Z-FR-AMC as substrate preincubated for 10 mins followed by substrate addition and measured at 12 sec interval for 5 mins by fluorimetric analysis relative to control; conditions: time 15.0 min; procedure, shortened: as §1
[3] = biological target: Rhodesain (Trypanosoma brucei rhodesiense) (UniProt Q95PM0); assay: Inhibition of recombinant Trypanosoma brucei rhodesain expressed in Pichia pastoris at 5 uM using Z-FR-AMC as substrate and measured at 12 sec interval for 5 mins without preincubation by fluorimetric analysis relative to control; procedure, shortened: as §1
Sequence of Rhodesain (Trypanosoma brucei rhodesiense) (Q95PM0 1-450): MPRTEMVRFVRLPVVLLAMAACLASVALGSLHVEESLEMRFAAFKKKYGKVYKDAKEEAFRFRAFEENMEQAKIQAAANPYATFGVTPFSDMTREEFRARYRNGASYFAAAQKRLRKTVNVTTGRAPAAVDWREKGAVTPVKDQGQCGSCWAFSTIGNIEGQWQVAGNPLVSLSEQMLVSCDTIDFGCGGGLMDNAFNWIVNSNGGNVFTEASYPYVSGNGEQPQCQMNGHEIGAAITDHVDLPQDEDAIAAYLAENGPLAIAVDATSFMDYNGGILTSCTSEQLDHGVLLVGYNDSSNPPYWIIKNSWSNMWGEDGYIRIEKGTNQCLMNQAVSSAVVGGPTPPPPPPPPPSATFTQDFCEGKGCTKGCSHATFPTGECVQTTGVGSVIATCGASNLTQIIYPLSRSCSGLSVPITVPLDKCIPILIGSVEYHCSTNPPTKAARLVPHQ

[4] = biological target: Rhodesain (Trypanosoma brucei rhodesiense) (UniProt Q95PM0); assay: Inhibition of recombinant Trypanosoma brucei rhodesain expressed in Pichia pastoris at 5 uM using Z-FR-AMC as substrate preincubated for 10 mins followed by substrate addition and measured at 12 sec interval for 5 mins by fluorimetric analysis relative to control; conditions: time 15.0 min; procedure, shortened: as §1
[5] = biological target: Cruzipain (Trypanosoma cruzi) (UniProt P25779); assay: Inhibition of recombinant Trypanosoma cruzi cruzain at 10 uM using Z-FR-AMC as substrate and measured at 12 sec interval for 5 mins without preincubation by fluorimetric analysis relative to control
Procedure, shortened: (§2)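 Recombinant rhodesain or cruzain (1 nM) in 0.1 M sodium acetate pH 5.5, 0.01% Triton X-100, 1 mM β-mercaptoethanol. Compound at a single concentration, either without or after 10 min enzyme pre-incubation. Z-FR-AMC 2.5 µM, read at 340/440 nm every 12 s for 5 min. Inhibition is relative to DMSO, with E-64 as positive control. Done in duplicate (primary screen) or triplicate.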

[6] = biological target: Cruzipain (Trypanosoma cruzi) (UniProt P25779); assay: Inhibition of recombinant Trypanosoma cruzi cruzain at 10 uM using Z-FR-AMC as substrate preincubated for 10 mins followed by substrate addition and measured at 12 sec interval for 5 mins by fluorimetric analysis relative to control; conditions: time 15.0 min; procedure, shortened: as §2
[7] = biological target: Rhodesain (Trypanosoma brucei rhodesiense) (UniProt Q95PM0); assay: Inhibition of recombinant Trypanosoma brucei rhodesain expressed in Pichia pastoris at 10 uM using Z-FR-AMC as substrate and measured at 12 sec interval for 5 mins without preincubation by fluorimetric analysis relative to control; procedure, shortened: as §2
[8] = biological target: Rhodesain (Trypanosoma brucei rhodesiense) (UniProt Q95PM0); assay: Inhibition of recombinant Trypanosoma brucei rhodesain expressed in Pichia pastoris at 10 uM using Z-FR-AMC as substrate preincubated for 10 mins followed by substrate addition and measured at 12 sec interval for 5 mins by fluorimetric analysis relative to control; conditions: time 15.0 min; procedure, shortened: as §2
[9] = biological target: Cruzipain (Trypanosoma cruzi) (UniProt P25779); assay: Inhibition of recombinant Trypanosoma cruzi cruzain at 10 uM preincubated for 10 mins in presence of 0.1% Triton X-100 relative to control
Procedure, shortened: (§3)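 To test detergent sensitivity, cruzain was pre-incubated 10 min at room temperature with compound with no Triton X-100, 0.01% or 0.1% Triton X-100. Cleavage of Z-FR-AMC was then followed at pH 5.5 in acetate buffer. Percent inhibition was compared across detergent levels.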

[10] = biological target: Cruzipain (Trypanosoma cruzi) (UniProt P25779); assay: Inhibition of recombinant Trypanosoma cruzi cruzain at 10 uM preincubated for 10 mins in presence of 0.01% Triton X-100 relative to control; procedure, shortened: as §3
[11] = biological target: Cruzipain (Trypanosoma cruzi) (UniProt P25779); assay: Inhibition of recombinant Trypanosoma cruzi cruzain at 10 uM preincubated for 10 mins in absence of Triton X-100 relative to control; procedure, shortened: as §3
[12] = biological target: Cruzipain (Trypanosoma cruzi) (UniProt P25779); assay: Inhibition of recombinant Trypanosoma cruzi cruzain at 10 uM preincubated with BSA for 5 mins followed by incubation with enzyme for 5 mins followed by substrate addition relative to control; conditions: time 10.0 min
Procedure, shortened: (§4)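 For BSA sensitivity, compound was held 5 min with BSA (2 mg/mL in 0.001% Triton X-100), then 5 min with 1 nM cruzain, before substrate was added and activity monitored. Parallel runs omitted BSA under otherwise identical conditions.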

[13] = biological target: Cruzipain (Trypanosoma cruzi) (UniProt P25779); assay: Inhibition of recombinant Trypanosoma cruzi cruzain at 10 uM preincubated with enzyme for 5 mins followed by substrate addition in absence of BSA relative to control; procedure, shortened: as §4
[14] = system: Trypanosoma cruzi; assay: Trypanocidal activity against Trypanosoma cruzi Tulahuen C4 assessed as reduction in parasite viability; assay type: functional, organism-based
[15] = system: Trypanosoma brucei brucei; assay: Trypanocidal activity against Trypanosoma brucei brucei Squib 427 assessed as reduction in parasite viability; assay type: functional, organism-based
[16] = system: Trypanosoma brucei rhodesiense; assay: Trypanocidal activity against Trypanosoma brucei rhodesiense STI B900 assessed as reduction in parasite viability; assay type: functional, organism-based
[17] = biological target: Cruzipain (Trypanosoma cruzi) (UniProt P25779); assay: Inhibition of recombinant Trypanosoma cruzi cruzain at 20 uM using Z-FR-AMC as substrate and measured at 12 sec interval for 5 mins without preincubation by fluorimetric analysis relative to control; procedure, shortened: as §2
[18] = biological target: Cruzipain (Trypanosoma cruzi) (UniProt P25779); assay: Inhibition of recombinant Trypanosoma cruzi cruzain at 20 uM using Z-FR-AMC as substrate preincubated for 10 mins followed by substrate addition and measured at 12 sec interval for 5 mins by fluorimetric analysis relative to control; conditions: time 15.0 min; procedure, shortened: as §2
[19] = biological target: Rhodesain (Trypanosoma brucei rhodesiense) (UniProt Q95PM0); assay: Inhibition of recombinant Trypanosoma brucei rhodesain expressed in Pichia pastoris at 20 uM using Z-FR-AMC as substrate and measured at 12 sec interval for 5 mins without preincubation by fluorimetric analysis relative to control
Procedure, shortened: (§5)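 Run with no pre-incubation or with 10 min enzyme-compound pre-incubation. Fluorescence read at 340/440 nm. Concentration was set by solubility under assay conditions. Inhibition is against DMSO, with E-64 as positive control; triplicate.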

[20] = biological target: Rhodesain (Trypanosoma brucei rhodesiense) (UniProt Q95PM0); assay: Inhibition of recombinant Trypanosoma brucei rhodesain expressed in Pichia pastoris at 20 uM using Z-FR-AMC as substrate preincubated for 10 mins followed by substrate addition and measured at 12 sec interval for 5 mins by fluorimetric analysis relative to control; conditions: time 15.0 min; procedure, shortened: as §5
[21] = biological target: Cruzipain (Trypanosoma cruzi) (UniProt P25779); assay: Inhibition of recombinant Trypanosoma cruzi cruzain at 100 uM using Z-FR-AMC as substrate and measured at 12 sec interval for 5 mins without preincubation by fluorimetric analysis relative to control; procedure, shortened: as §2
[22] = biological target: Cruzipain (Trypanosoma cruzi) (UniProt P25779); assay: Inhibition of recombinant Trypanosoma cruzi cruzain at 100 uM using Z-FR-AMC as substrate preincubated for 10 mins followed by substrate addition and measured at 12 sec interval for 5 mins by fluorimetric analysis relative to control; conditions: time 15.0 min; procedure, shortened: as §2
[23] = biological target: Rhodesain (Trypanosoma brucei rhodesiense) (UniProt Q95PM0); assay: Inhibition of recombinant Trypanosoma brucei rhodesain expressed in Pichia pastoris at 100 uM using Z-FR-AMC as substrate and measured at 12 sec interval for 5 mins without preincubation by fluorimetric analysis relative to control; procedure, shortened: as §5
[24] = biological target: Rhodesain (Trypanosoma brucei rhodesiense) (UniProt Q95PM0); assay: Inhibition of recombinant Trypanosoma brucei rhodesain expressed in Pichia pastoris at 100 uM using Z-FR-AMC as substrate preincubated for 10 mins followed by substrate addition and measured at 12 sec interval for 5 mins by fluorimetric analysis relative to control; conditions: time 15.0 min; procedure, shortened: as §5
[25] = biological target: T1, Cruzipain (Trypanosoma cruzi, UniProt P25779); assay: Inhibition of recombinant Trypanosoma cruzi cruzain using Z-FR-AMC as substrate preincubated for 10 mins followed by substrate addition and measured at 12 sec interval for 5 mins by fluorimetric analysis
T1 sequence (P25779 whole entry): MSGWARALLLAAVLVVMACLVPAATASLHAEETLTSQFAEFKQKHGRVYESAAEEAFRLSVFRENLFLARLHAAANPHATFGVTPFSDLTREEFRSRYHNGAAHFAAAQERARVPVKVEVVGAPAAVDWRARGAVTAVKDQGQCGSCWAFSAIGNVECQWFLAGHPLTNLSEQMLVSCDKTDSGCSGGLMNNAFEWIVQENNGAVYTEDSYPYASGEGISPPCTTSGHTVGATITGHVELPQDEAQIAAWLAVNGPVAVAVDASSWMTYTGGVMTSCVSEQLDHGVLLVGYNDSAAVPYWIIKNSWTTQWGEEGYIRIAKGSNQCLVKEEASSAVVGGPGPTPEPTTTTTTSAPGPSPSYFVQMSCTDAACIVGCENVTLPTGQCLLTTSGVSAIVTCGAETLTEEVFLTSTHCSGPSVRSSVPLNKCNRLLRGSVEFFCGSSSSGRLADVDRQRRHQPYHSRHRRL
Procedure, shortened: (§6)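 Cruzain (recombinant, 1 nM) in 0.1 M sodium acetate pH 5.5 with 0.01% Triton X-100 and 1 mM β-mercaptoethanol; Z-FR-AMC 2.5 µM, read at 340/440 nm every 12 s for 5 min, with or without 10 min enzyme–compound pre-incubation. […] For mechanism and Ki, 0.3–20.0 µM substrate and five inhibitor levels were used, with Lineweaver-Burk plots.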

[26] = biological target: Rhodesain (Trypanosoma brucei rhodesiense, UniProt Q95PM0); assay: Inhibition of recombinant Trypanosoma brucei rhodesain expressed in Pichia pastoris using Z-FR-AMC as substrate preincubated for 10 mins followed by substrate addition and measured at 12 sec interval for 5 mins by fluorimetric analysis
Sequence of Rhodesain (Q95PM0 whole entry): as the sequence (Q95PM0 1-450) above
Procedure, shortened: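 Rhodesain (1 nM) with Z-FR-AMC (2.5 µM) in 0.1 M sodium acetate pH 5.5, 0.01% Triton X-100, 1 mM β-mercaptoethanol, with or without 10 min enzyme-compound pre-incubation. Fluorescence read at 340/440 nm. IC50 by four-parameter nonlinear regression from at least six concentrations in triplicate, with at least two independent runs. Mean ± SEM reported.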

[27] = biological target: Cruzipain (Trypanosoma cruzi) (UniProt P25779); assay: Inhibition of recombinant Trypanosoma cruzi cruzain at 100 uM preincubated for 10 mins in presence of 0.1% Triton X-100 relative to control; procedure, shortened: as §3
[28] = biological target: Cruzipain (Trypanosoma cruzi) (UniProt P25779); assay: Inhibition of recombinant Trypanosoma cruzi cruzain at 100 uM preincubated for 10 mins in presence of 0.01% Triton X-100 relative to control; procedure, shortened: as §3
[29] = biological target: Cruzipain (Trypanosoma cruzi) (UniProt P25779); assay: Inhibition of recombinant Trypanosoma cruzi cruzain at 100 uM preincubated for 10 mins in absence of Triton X-100 relative to control; procedure, shortened: as §3
[30] = biological target: Cruzipain (Trypanosoma cruzi) (UniProt P25779); assay: Inhibition of recombinant Trypanosoma cruzi cruzain at 100 uM preincubated with BSA for 5 mins followed by incubation with enzyme for 5 mins followed by substrate addition relative to control; conditions: time 10.0 min; procedure, shortened: as §4
[31] = biological target: Cruzipain (Trypanosoma cruzi) (UniProt P25779); assay: Inhibition of recombinant Trypanosoma cruzi cruzain at 100 uM preincubated with enzyme for 5 mins followed by substrate addition in absence of BSA relative to control; procedure, shortened: as §4
[32] = system: Trypanosoma cruzi; assay: Trypanocidal activity against Trypanosoma cruzi Y strain trypomastigotes infected in C57BL/6 mouse peritoneal macrophage assessed as reduction in number of trypomastigotes release at 50 uM and measured after day 3 to day 11 post-infection by Neubauer chamber method; assay type: functional, organism-based; conditions: time 11.0 day
Procedure, shortened: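 Thioglycolate-elicited peritoneal macrophages from female C57BL/6 mice, 2 × 10^5/well, infected 2 h at 37°C with Y strain trypomastigotes at 5:1 (parasite:cell) and washed. They were then held with compound (3.125–50 µM) or IFN-γ 100 ng/mL. Trypomastigotes released into the supernatant were counted in a Neubauer chamber at several days after infection. Three independent experiments, each in triplicate.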

[33] = biological target: T1, Cruzipain; assay: Inhibition of recombinant Trypanosoma cruzi cruzain using Z-FR-AMC as substrate and measured at 12 sec interval for 5 mins without preincubation by fluorimetric analysis; procedure, shortened: as §6

SMILES	inhibition [1] [%]	inhibition [2] [%]	inhibition [3] [%]	inhibition [4] [%]	inhibition [5] [%]	inhibition [6] [%]	inhibition [7] [%]	inhibition [8] [%]	inhibition [9] [%]	inhibition [10] [%]	inhibition [11] [%]	inhibition [12] [%]	inhibition [13] [%]	IC50 [14] [µM]	IC50 [15] [µM]	IC50 [16] [µM]	inhibition [17] [%]	inhibition [18] [%]	inhibition [19] [%]	inhibition [20] [%]	also measured
c1ccc(-c2ccc(-c3nc4ccccc4[nH]3)cc2)cc1	77	87.1	42.2	52.9	33	38	14	52	7.3	38.4	100	29	41.3	32	32	32					
CCOc1ccc(/C=C/c2nc(=O)c3ccccc3o2)cc1	30.1	88.6	32.7	67	10	3	8	0							32		15	10	14	0	
COCCNC(=O)c1ccc(OC2CCN(Cc3ccc(F)c(F)c3)CC2)c(Cl)c1	42	74.5	42.1	83.8	18	66	14	81						32	32						inhibition [21]: 29%; inhibition [22]: 78%; inhibition [23]: 63%; inhibition [24]: 75%; IC50 [25]: 5 µM; IC50 [26]: 9 µM; inhibition [27]: 78.6%; inhibition [28]: 68.2%; inhibition [29]: 98.3%; inhibition [30]: 64.7%; inhibition [31]: 79.9%; Activity [32]: Active
COCCNCC(O)Cn1c2ccc(Cl)cc2c2cc(Cl)ccc21 (stereo unspecified)	18.4	42.1	33.6	62.4	14	28	14	3							0.7	0.4					inhibition [21]: 50%; inhibition [22]: 67%; inhibition [23]: 38%; inhibition [24]: 48%; inhibition [27]: 47.3%; inhibition [28]: 25.5%; inhibition [29]: 100%; inhibition [30]: 61.3%; inhibition [31]: 87.9%
Cc1nc2ccccc2c(O)c1CC=C(Cl)Cl	61.5	99.1	43.4	77.1	4	11	5	2							32	32	3	7	4	3	
CCOc1cccc(C(=O)Nc2ccc(-c3nc4ccccc4[nH]3)cc2)c1	88.1	72.7	53.7	75.6	89	100	46	100	34.6	100	100	16	97.9	32	32	32					IC50 [33]: 2.6 µM
